For experiment [1], the target named is Receptor tyrosine-protein kinase erbB-2 (Homo sapiens, UniProt P04626). The experiment is described as follows: Inhibition of human epidermal growth factor receptor (HER-2) using enzyme assay. The procedure, abridged: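 His6-tagged HER-2 cytoplasmic domain was expressed in Sf-9 cells and purified on Ni-NTA (about 80% pure). Enzyme (12.5 ng/well) was preincubated with compound 10 min at room temperature in HEPES pH 7.4. Autophosphorylation ran 1 h with MnCl2/Na3VO4/DTT buffer plus 0.1 mM ATP–50 mM MgCl2 (as added). Europium anti-phosphotyrosine time-resolved fluorescence was read at 340/615 nm. IC50 came from eight concentrations, mean of duplicates.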
Sequence of Receptor tyrosine-protein kinase erbB-2 (P04626 whole entry, the tested form may be a part): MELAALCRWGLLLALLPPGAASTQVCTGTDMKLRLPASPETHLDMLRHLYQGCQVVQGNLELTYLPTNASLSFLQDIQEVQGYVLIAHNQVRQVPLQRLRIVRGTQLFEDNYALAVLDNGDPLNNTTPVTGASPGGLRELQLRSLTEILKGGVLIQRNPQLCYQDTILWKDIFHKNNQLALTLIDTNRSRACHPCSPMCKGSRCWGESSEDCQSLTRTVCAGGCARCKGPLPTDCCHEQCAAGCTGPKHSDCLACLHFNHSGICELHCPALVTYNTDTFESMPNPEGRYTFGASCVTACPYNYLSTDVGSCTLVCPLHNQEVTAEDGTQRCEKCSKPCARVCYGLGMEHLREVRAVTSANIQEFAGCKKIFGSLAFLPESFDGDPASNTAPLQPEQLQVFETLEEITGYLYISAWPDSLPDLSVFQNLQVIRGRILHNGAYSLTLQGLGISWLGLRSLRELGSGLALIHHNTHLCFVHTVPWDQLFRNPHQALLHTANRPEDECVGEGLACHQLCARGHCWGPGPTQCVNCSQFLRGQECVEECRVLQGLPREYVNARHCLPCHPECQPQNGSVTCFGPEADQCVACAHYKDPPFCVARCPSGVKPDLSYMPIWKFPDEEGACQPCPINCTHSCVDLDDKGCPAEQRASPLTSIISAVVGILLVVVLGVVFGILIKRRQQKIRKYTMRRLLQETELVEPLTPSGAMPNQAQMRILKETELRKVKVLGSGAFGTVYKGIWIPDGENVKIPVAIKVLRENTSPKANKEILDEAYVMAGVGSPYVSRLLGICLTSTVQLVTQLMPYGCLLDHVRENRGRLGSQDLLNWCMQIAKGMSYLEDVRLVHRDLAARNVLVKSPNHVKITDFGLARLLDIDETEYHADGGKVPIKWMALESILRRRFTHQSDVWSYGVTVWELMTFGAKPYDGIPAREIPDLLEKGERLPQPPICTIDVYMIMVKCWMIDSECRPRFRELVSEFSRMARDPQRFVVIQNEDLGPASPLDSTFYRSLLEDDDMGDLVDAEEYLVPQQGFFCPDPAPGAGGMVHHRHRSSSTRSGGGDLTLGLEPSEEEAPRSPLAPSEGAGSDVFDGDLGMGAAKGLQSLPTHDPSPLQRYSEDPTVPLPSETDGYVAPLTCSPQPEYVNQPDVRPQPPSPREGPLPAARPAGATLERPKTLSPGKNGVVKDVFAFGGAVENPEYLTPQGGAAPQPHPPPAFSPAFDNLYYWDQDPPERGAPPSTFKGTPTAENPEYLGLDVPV

Experiment [2] has as its target Epidermal growth factor receptor (Homo sapiens, UniProt P00533). The experiment is described as follows: Inhibition of epidermal growth factor receptor using enzyme assay.
Experiment [3] deals with SK-BR-3. Kind of experiment: Inhibition of cell growth of SKBr3 cell lines using cell-based assay. It is filed as functional. As to conditions: Homo sapiens. The procedure, abridged: (§1)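 Cells kept in RPMI-1640 with 5% fetal bovine serum and plated at 5.0 × 10^4/mL. Next day they were dosed at 0.5, 5, 50, 500 and 5000 ng/mL and cultured 2 days. Survival was read by sulforhodamine B. IC50 is the concentration inhibiting growth by 50%, taken from the five-point dose-response curve.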

Experiment [4] deals with A-431. The experiment is described as follows: Inhibition of human epidermoid carcinoma xenograft (A431) tumor growth. It is filed as functional, cell-based. The method, boiled down:
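Female athymic nu/nu mice received 5 × 10^6 A431 cells sc in the flank. At 80–120 mg tumor mass they were randomized, 10 per group. Dosing was oral, once daily on days 1–10, 40 mg/kg in 0.2% Klucel, with a vehicle control. Tumor mass [(length × width²)/2] was measured every 7 days from day 8 to 29. Relative growth is versus day 0, compared by Student t-test of log values.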

Experiment [5] deals with SW-620. Kind of experiment: Inhibition of cell growth of SW620 cell lines using cell-based assay. As to conditions: Homo sapiens. The format is functional. The procedure, abridged: as §1

SMILES strings stand for the structures.

Sequence of Epidermal growth factor receptor (P00533 whole entry): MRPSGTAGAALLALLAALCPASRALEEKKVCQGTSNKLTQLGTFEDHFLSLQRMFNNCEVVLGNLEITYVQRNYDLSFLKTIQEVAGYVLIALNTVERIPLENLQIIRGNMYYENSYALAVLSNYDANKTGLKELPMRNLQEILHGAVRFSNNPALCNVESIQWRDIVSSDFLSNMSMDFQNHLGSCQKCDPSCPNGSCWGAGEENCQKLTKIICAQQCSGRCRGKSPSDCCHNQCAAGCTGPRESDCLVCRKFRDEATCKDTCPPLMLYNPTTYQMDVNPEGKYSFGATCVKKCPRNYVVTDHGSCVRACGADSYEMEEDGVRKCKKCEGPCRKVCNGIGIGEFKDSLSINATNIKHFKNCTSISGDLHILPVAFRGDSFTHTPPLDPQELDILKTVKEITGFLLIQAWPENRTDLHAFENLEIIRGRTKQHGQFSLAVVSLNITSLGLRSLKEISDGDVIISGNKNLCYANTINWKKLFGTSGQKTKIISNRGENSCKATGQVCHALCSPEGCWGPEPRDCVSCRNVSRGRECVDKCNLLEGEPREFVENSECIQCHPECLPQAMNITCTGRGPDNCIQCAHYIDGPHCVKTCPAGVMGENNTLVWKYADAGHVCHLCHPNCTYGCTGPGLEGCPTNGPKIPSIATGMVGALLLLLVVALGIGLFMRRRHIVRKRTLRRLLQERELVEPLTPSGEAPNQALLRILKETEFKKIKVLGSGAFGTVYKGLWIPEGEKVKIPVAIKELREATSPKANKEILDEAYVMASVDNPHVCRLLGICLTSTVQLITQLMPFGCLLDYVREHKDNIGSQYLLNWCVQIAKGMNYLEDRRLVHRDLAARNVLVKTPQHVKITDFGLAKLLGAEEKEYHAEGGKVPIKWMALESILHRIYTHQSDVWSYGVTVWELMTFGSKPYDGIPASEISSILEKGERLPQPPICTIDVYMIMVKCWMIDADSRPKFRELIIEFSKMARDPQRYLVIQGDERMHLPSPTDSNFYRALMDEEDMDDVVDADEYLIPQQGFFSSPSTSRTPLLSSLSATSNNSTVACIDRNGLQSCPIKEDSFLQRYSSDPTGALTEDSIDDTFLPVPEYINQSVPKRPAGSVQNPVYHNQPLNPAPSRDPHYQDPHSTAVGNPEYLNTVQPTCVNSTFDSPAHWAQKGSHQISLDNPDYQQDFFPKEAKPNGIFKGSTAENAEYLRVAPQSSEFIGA

Broadly, the IC50 is the midpoint of a concentration-inhibition curve. For `CN(C)/C=C/C(=O)Nc1ccc2ncnc(Nc3cccc(Br)c3)c2c1`, the IC50 in experiment [1] is 25.7 µM; in experiment [2], 250 nM; in experiment [3] it was 1760 nM; in experiment [4], 2100 nM; in experiment [5] it was 12.1 µM.

Values taken from ChEMBL document CHEMBL1134561, “6-Substituted-4-(3-bromophenylamino)quinazolines as putative irreversible inhibitors of the epidermal growth factor receptor (EGFR) and human epidermal growth factor receptor (HER-2) tyrosine kinases with enhanced antitumor activity” (J Med Chem, 2001).
